Measured values as given in ChEMBL document CHEMBL1828503, “Design, synthesis and docking studies of quinoline-oxazolidinone hybrid molecules and their antitubercular properties” (2011).
≈ marks a conversion by molar mass, not a printed value.

Legend:
Assay type in all cases: functional
[1] = tested on: Mycolicibacterium fortuitum; test: Antimicrobial activity against Mycobacterium fortuitum ATCC 19542 after 7 days by resazurin assay; details: ATCC 19542, 168 h
Outline: (§1)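 Resazurin microplate assay. Culture added to fresh medium in 96-well plates. Compound stocks 2 mg/mL in DMF. DMF-only controls, with rifampicin and isoniazid as references. Incubated 7 days at 37 °C, then 0.01% resazurin in water added. Blue-to-pink change read after 1 h at 37 °C. MIC taken as the lowest concentration preventing the colour change.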

[2] = tested on: Mycolicibacterium smegmatis; test: Antimicrobial activity against Mycobacterium smegmatis ATCC 19420 after 7 days by resazurin assay; details: ATCC 19420, 168 h; outline: as §1
[3] = tested on: Streptococcus pyogenes; test: Antimicrobial activity against Streptococcus pyogenes clinical isolate after 18 to 48 hrs by serial dilution method
[4] = tested on: Mycobacterium tuberculosis; test: Antimicrobial activity against Mycobacterium tuberculosis H37Rv ATCC 27294 after 7 days by resazurin assay; details: H37Rv ATCC 27294, 168 h
Outline: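 M. tuberculosis H37Rv ATCC 27294 culture diluted into fresh medium in 96-well microtitre plates. Compounds were taken from 2 mg/mL stocks in DMF, with DMF-only control tubes and rifampicin and isoniazid as references. Plates were incubated 37 °C for 7 days, then 0.01% aqueous resazurin was added and read after 1 h at 37 °C. MIC is the lowest concentration preventing the blue-to-pink change.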

[5] = tested on: Escherichia coli; test: Antimicrobial activity against Escherichia coli ATCC 25922 after 18 to 48 hrs by serial dilution method
[6] = tested on: Mycobacterium tuberculosis; test: Antimicrobial activity against Mycobacterium tuberculosis H37Rv ATCC 27294 assessed as growth inhibition after 7 days by resazurin assay
[7] = tested on: Pseudomonas aeruginosa; test: Antimicrobial activity against Pseudomonas aeruginosa ATCC 27853 after 18 to 48 hrs by serial dilution method
[8] = tested on: Klebsiella pneumoniae; test: Antimicrobial activity against Klebsiella pneumoniae clinical isolate after 18 to 48 hrs by serial dilution method
[9] = tested on: Staphylococcus aureus; test: Antimicrobial activity against Staphylococcus aureus ATCC 25923 after 18 to 48 hrs by serial dilution method

Compound | MIC [1] [µg/mL] | MIC [2] [µg/mL] | MIC [3] [µg/mL] | MIC [4] [µg/mL] | MIC [5] [µg/mL] | growth inhibition (GI) [6] [%] | MIC [7] [µg/mL] | MIC [8] [µg/mL] | MIC [9] [µg/mL]
CCN1CCN(CC2CN(CC(=O)Nc3cc(C)nc4ccc(OC)cc34)C(=O)O2)CC1 (stereo unspecified) | 100 (≈ 226 µM) | 100 (≈ 226 µM) | 0.2 (≈ 0.453 µM) | 10 (≈ 22.6 µM) | 1.6 (≈ 3.62 µM) | 85 | 0.8 (≈ 1.81 µM) | 1.6 (≈ 3.62 µM) | 0.8 (≈ 1.81 µM)
COc1ccc2nc(C)cc(N3CC(CNC(=O)c4ccc(Cl)cc4)OC3=O)c2c1 (stereo unspecified) | 100 (≈ 235 µM) | 100 (≈ 235 µM) | 3.12 (≈ 7.34 µM) | 100 (≈ 235 µM) | 3.12 (≈ 7.34 µM) | 85 | 6.25 (≈ 14.7 µM) | 6.25 (≈ 14.7 µM) | 1.6 (≈ 3.76 µM)
COc1ccc2nc(C)cc(NC(=O)CN3CC(CN4CCOCC4)OC3=O)c2c1 (stereo unspecified) | 10 (≈ 24.1 µM) | 10 (≈ 24.1 µM) | 0.2 (≈ 0.483 µM) | 1 (≈ 2.41 µM) | 0.1 (≈ 0.241 µM) | 95 | 0.4 (≈ 0.965 µM) | 0.1 (≈ 0.241 µM) | 0.8 (≈ 1.93 µM)
COc1ccc(C(=O)NCC2CN(c3cc(C)nc4ccc(OC)cc34)C(=O)O2)cc1 (stereo unspecified) | 10 (≈ 23.7 µM) | 5 (≈ 11.9 µM) | 0.4 (≈ 0.949 µM) | 5 (≈ 11.9 µM) | 0.2 (≈ 0.475 µM) | 85 | 0.2 (≈ 0.475 µM) | 0.1 (≈ 0.237 µM) | 0.8 (≈ 1.9 µM)
COc1ccc2nc(C)cc(NC(=O)CN3CC(CN4CCC(C)CC4)OC3=O)c2c1 (stereo unspecified) | 100 (≈ 234 µM) | 100 (≈ 234 µM) | 6.25 (≈ 14.7 µM) | 100 (≈ 234 µM) | 6.25 (≈ 14.7 µM) | 0 | > 12.5 | 6.25 (≈ 14.7 µM) | > 12.5
COc1ccc2nc(C)cc(N3CC(CNC(=O)c4ccc(C)cc4)OC3=O)c2c1 (stereo unspecified) | 100 (≈ 247 µM) | 100 (≈ 247 µM) | 1.6 (≈ 3.95 µM) | 100 (≈ 247 µM) | 3.12 (≈ 7.71 µM) | 0 | 3.12 (≈ 7.71 µM) | 3.12 (≈ 7.71 µM) | 3.12 (≈ 7.71 µM)
COc1ccc2nc(C)cc(NC(=O)CN3CC(CNCC4CCCCC4)OC3=O)c2c1 (stereo unspecified) | 100 (≈ 227 µM) | 100 (≈ 227 µM) | 1.6 (≈ 3.63 µM) | 100 (≈ 227 µM) | 6.25 (≈ 14.2 µM) | 0 | > 12.5 | 6.25 (≈ 14.2 µM) | 6.25 (≈ 14.2 µM)
COc1ccc2nc(C)cc(N3CC(CNC(=O)c4ccc(F)cc4)OC3=O)c2c1 (stereo unspecified) | 10 (≈ 24.4 µM) | 10 (≈ 24.4 µM) | 0.4 (≈ 0.977 µM) | 1 (≈ 2.44 µM) | 0.2 (≈ 0.488 µM) | 90 | 0.4 (≈ 0.977 µM) | 0.1 (≈ 0.244 µM) | 0.8 (≈ 1.95 µM)
COc1ccc2nc(C)cc(NC(=O)CN3CC(CN4CCN(C)CC4)OC3=O)c2c1 (stereo unspecified) | 10 (≈ 23.4 µM) | 10 (≈ 23.4 µM) | 0.4 (≈ 0.936 µM) | 1 (≈ 2.34 µM) | 0.4 (≈ 0.936 µM) | 90 | 1.6 (≈ 3.74 µM) | 0.1 (≈ 0.234 µM) | 0.8 (≈ 1.87 µM)
COc1ccc2nc(C)cc(NC(=O)CN3CC(CNC4CC4)OC3=O)c2c1 (stereo unspecified) | 100 (≈ 260 µM) | 100 (≈ 260 µM) | 3.12 (≈ 8.13 µM) | 10 (≈ 26 µM) | > 12.5 | 90 | 1.6 (≈ 4.16 µM) | > 12.5 | 1.6 (≈ 4.16 µM)
COc1ccc2nc(C)cc(N3CC(CNC(=O)c4ccc(C(F)(F)F)cc4)OC3=O)c2c1 (stereo unspecified) | 2.5 (≈ 5.44 µM) | 10 (≈ 21.8 µM) | 0.4 (≈ 0.871 µM) | 0.625 (≈ 1.36 µM) | 0.4 (≈ 0.871 µM) | 90 | 0.4 (≈ 0.871 µM) | 0.8 (≈ 1.74 µM) | 0.8 (≈ 1.74 µM)
CCc1ccc(C(=O)NCC2CN(c3cc(C)nc4ccc(OC)cc34)C(=O)O2)cc1 (stereo unspecified) | 100 (≈ 238 µM) | 100 (≈ 238 µM) | 6.25 (≈ 14.9 µM) | 100 (≈ 238 µM) | 3.12 (≈ 7.45 µM) | 0 | > 12.5 | 1.6 (≈ 3.81 µM) | 1.6 (≈ 3.81 µM)
COc1ccc2nc(C)cc(N3CC(CNC(=O)C4CC4)OC3=O)c2c1 (stereo unspecified) | 10 (≈ 28.1 µM) | 10 (≈ 28.1 µM) | 0.4 (≈ 1.13 µM) | 1 (≈ 2.81 µM) | 0.8 (≈ 2.25 µM) | 90 | 0.4 (≈ 1.13 µM) | 1.6 (≈ 4.5 µM) | 0.8 (≈ 2.25 µM)
CCN(CC)CC1CN(CC(=O)Nc2cc(C)nc3ccc(OC)cc23)C(=O)O1 (stereo unspecified) | 10 (≈ 25 µM) | 10 (≈ 25 µM) | 3.12 (≈ 7.8 µM) | 1 (≈ 2.5 µM) | 0.4 (≈ 0.999 µM) | 90 | 0.4 (≈ 0.999 µM) | 0.1 (≈ 0.25 µM) | 1.6 (≈ 4 µM)
COc1ccc2nc(C)cc(N3CC(CNC(=O)c4ccccc4F)OC3=O)c2c1 (stereo unspecified) | 10 (≈ 24.4 µM) | 5 (≈ 12.2 µM) | 3.12 (≈ 7.63 µM) | 1 (≈ 2.44 µM) | 6.25 (≈ 15.3 µM) | 90 | 3.12 (≈ 7.63 µM) | 6.25 (≈ 15.3 µM) | 1.6 (≈ 3.91 µM)
O=C(O)c1cn(C2CC2)c2cc(N3CCNCC3)c(F)cc2c1=O [CIPROFLOXACIN] |  |  |  |  | 0.025 (≈ 0.0754 µM) |  | 0.4 (≈ 1.21 µM) |  | 1 (≈ 3.02 µM)
CO[C@H]1/C=C/O[C@@]2(C)Oc3c(C)c(O)c4c(O)c(c(/C=N/N5CCN(C)CC5)c(O)c4c3C2=O)NC(=O)/C(C)=C\C=C\[C@H](C)[C@H](O)[C@@H](C)[C@@H](O)[C@@H](C)[C@H](OC(C)=O)[C@@H]1C [RIFAMPIN] | 1.5 (≈ 1.82 µM) | 1.5 (≈ 1.82 µM) |  | 0.5 (≈ 0.608 µM) |  | >95 |  |  | 
NNC(=O)c1ccncc1 [ISONIAZID] | 12.5 (≈ 91.1 µM) | 50 (≈ 365 µM) |  | 0.7 (≈ 5.1 µM) |  | >95 |  |  | 
